Data taken from ChEMBL document CHEMBL4145474, “Discovery of novel piperonyl derivatives as diapophytoene desaturase inhibitors for the treatment of methicillin-, vancomycin- and linezolid-resistant Staphylococcus aureus infections” (Eur J Med Chem, 2018).
Calls of active or inactive are those of the source. The rule behind the calls is not given here.

Assays:
[1] = tested on: Staphylococcus aureus; experiment: Inhibition of pigmentation in methicillin-resistant Staphylococcus aureus USA300 LAC after 48 hrs by spectrophotometric method; type: functional, organism-based
Method in brief: (§1)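 Bacteria grown in 4 mL TSB for 48 h at 37 °C with compound serially diluted from DMSO, in duplicate; DMSO vehicle control and non-pigmented CrtN mutant as reference. Cells from 3 mL of culture washed twice with 0.01 M PBS and pigment extracted into methanol. Absorbance read at 450 nm; IC50 fitted from the concentration series.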

[2] = tested on: Staphylococcus aureus; experiment: Inhibition of pigmentation in vancomycin-intermediate methicillin-resistant Staphylococcus aureus Mu50 after 48 hrs by spectrophotometric method; type: functional, organism-based; details: Mu50, 48 h; method in brief: as §1
[3] = tested on: Staphylococcus aureus; experiment: Inhibition of pigmentation in wild type Staphylococcus aureus Newman after 48 hrs by spectrophotometric method; type: functional, organism-based
Method in brief: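 S. aureus Newman was grown in TSB 48 h at 37 °C with a concentration series of compound in DMSO, in duplicate. Controls were a DMSO vehicle and a nonpigmented CrtN mutant. Cells were washed twice in 0.01 M PBS and pigment extracted in methanol. A450 was measured and IC50 derived by curve fitting.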

[4] = tested on: Staphylococcus aureus; experiment: Antibacterial activity against wild type Staphylococcus aureus Newman infected in BALB/c mouse assessed as decrease in bacterial survival in mouse kidney at 0.1 to 0.4 mg, ip bid administered 4.5 days after 6 hrs bacterial infection measured after 90 hrs; type: functional, organism-based
Method in brief: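 Female BALB/c mice, 6-8 weeks old, infected retro-orbitally with 2.2 × 10⁷ CFU S. aureus Newman. Intraperitoneal dosing in 12 intervals: pre-treatment groups received a total of 50 or 200 mg/kg starting before infection; post-treatment groups received a total of 39 or 156 mg/kg starting 6 h after infection. Vehicle was ddH₂O. At 90 h post-infection, liver or kidney was homogenized in PBS/0.01% Triton X-100 and plated on TSA for CFU.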

[5] = Solubility of the compound in water by UV analysis; type: physicochemical
[6] = target: T1, 4,4'-diapophytoene desaturase (4,4'-diaponeurosporene-forming) (Staphylococcus aureus (strain Newman)) (UniProt O07855); experiment: Inhibition of Staphylococcus aureus Newman 6His-tagged CrtN expressed in Escherichia coli BL21(DE3) assessed as 4,4'-diapophytoene accumulation by UV-HPLC analysis; details: Staphylococcus aureus subsp. aureus str. Newman
T1 sequence (whole entry): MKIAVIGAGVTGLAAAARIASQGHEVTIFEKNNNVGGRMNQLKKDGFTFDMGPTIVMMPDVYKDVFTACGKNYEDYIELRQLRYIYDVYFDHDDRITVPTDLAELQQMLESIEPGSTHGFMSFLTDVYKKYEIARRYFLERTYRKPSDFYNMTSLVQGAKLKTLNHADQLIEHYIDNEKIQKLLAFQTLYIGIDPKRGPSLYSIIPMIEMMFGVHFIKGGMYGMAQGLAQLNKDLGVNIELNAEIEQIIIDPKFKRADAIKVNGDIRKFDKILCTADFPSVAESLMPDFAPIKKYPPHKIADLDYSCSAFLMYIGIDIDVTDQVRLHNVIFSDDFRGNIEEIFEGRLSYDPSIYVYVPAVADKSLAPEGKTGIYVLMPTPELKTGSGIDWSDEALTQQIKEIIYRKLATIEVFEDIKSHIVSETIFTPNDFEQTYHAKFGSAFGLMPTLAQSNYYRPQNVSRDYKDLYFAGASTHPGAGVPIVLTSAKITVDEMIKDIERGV
Method in brief: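 Substrate was E. coli-derived diapophytoene emulsified with phosphatidylcholine in 0.02 M HEPES pH 7.5. Run anaerobically (glucose oxidase 20 U/mL, catalase 20000 U/mL, glucose 2 mM final) overnight at 37 °C, stopped with methanol. Triplicate; diapophytoene monitored by HPLC at 286 nm.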

[7] = target: T1, 4,4'-diapophytoene desaturase (4,4'-diaponeurosporene-forming) (Staphylococcus aureus (strain Newman)); experiment: Inhibition of CrtN in methicillin-resistant Staphylococcus aureus USA400 MW2 assessed as bacterial survival at 1 uM after 24 hrs by H2O2 killing assay (reference value: 26.33%)
[8] = target: T2, 4,4'-diapophytoene desaturase (4,4'-diaponeurosporene-forming) (Staphylococcus aureus (strain Mu50 / ATCC 700699)) (UniProt Q99R76); experiment: Inhibition of CrtN in vancomycin-intermediate methicillin-resistant Staphylococcus aureus Mu50 assessed as bacterial survival at 1 uM after 24 hrs by H2O2 killing assay (reference value: 23.33%); details: Staphylococcus aureus subsp. aureus Mu50
T2 sequence (whole entry): T1 sequence (whole entry)

[9] = target: T1, 4,4'-diapophytoene desaturase (4,4'-diaponeurosporene-forming) (Staphylococcus aureus (strain Newman)); experiment: Inhibition of CrtN in methicillin-resistant Staphylococcus aureus USA300 LAC assessed as bacterial survival at 1 uM after 24 hrs by H2O2 killing assay (reference value: 29.67%)
[10] = tested on: Staphylococcus aureus; experiment: Antibacterial activity against methicillin/linezolid-resistant Staphylococcus aureus NRS271 infected in BALB/c mouse assessed as decrease in bacterial survival in mouse liver at 0.1 to 0.4 mg, ip bid administered 4.5 days before 24 hrs bacterial infection measured after 90 hrs; type: functional, organism-based
Method in brief: (§2)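 6–8-week-old female BALB/c mice (SPF) dosed intraperitoneally twice daily over 4.5 d at 0.1 or 0.4 mg/bid. Pre-treatment started before infection; post-treatment started 6 h after infection. Vancomycin and linezolid controls given as pre-treatment at 0.4 mg/bid. Retro-orbital inoculation: Mu50 1.1 × 10⁹ CFU, NRS271 1.8 × 10⁸ CFU. Kidneys and livers homogenised in PBS/0.01% Triton X-100 and plated on TSA for CFU.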

[11] = tested on: Staphylococcus aureus; experiment: Antibacterial activity against vancomycin-intermediate methicillin-resistant Staphylococcus aureus Mu50 infected in BALB/c mouse assessed as decrease in bacterial survival in mouse liver at 0.1 to 0.4 mg, ip bid administered 4.5 days before 24 hrs bacterial infection measured after 90 hrs; type: functional, organism-based; method in brief: as §2
[12] = target: T1, 4,4'-diapophytoene desaturase (4,4'-diaponeurosporene-forming) (Staphylococcus aureus (strain Newman)); experiment: Inhibition of CrtN in methicillin-resistant Staphylococcus aureus USA300 LAC assessed as bacterial survival after 6 hrs by human whole blood assay (reference value: 14.33%)
Method in brief: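 Overnight cultures spun, resuspended in sterile PBS at 1 × 10⁷ CFU/mL, then mixed 1:10 with fresh whole blood from healthy human volunteers (final 1 × 10⁶ CFU/mL). Incubated 6 h at 37 °C; surviving CFU counted by plating dilutions on TSA. Two independent experiments.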

[13] = tested on: Staphylococcus aureus; experiment: Growth inhibition of vancomycin-intermediate methicillin-resistant Staphylococcus aureus Mu50 at 0.2 mM incubated for overnight; type: functional, organism-based
Method in brief: (§3)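 Overnight cultures washed in PBS and diluted in TSB to OD600 ~1.0. Inoculated to a final OD600 of about 0.05 into TSB containing compound (0.2 or 0.05 mM, from a 20 mM DMSO stock) or DMSO growth control, overlaid with paraffin wax. OD600 read every 30 min during overnight incubation at 37 °C.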

[14] = tested on: Staphylococcus aureus; experiment: Antibacterial activity against methicillin-resistant Staphylococcus aureus USA400 MW2 assessed as decrease in bacterial survival at 1 uM after 24 hrs by H2O2 killing assay; type: functional, organism-based
[15] = tested on: Staphylococcus aureus; experiment: Growth inhibition of methicillin/linezolid-resistant Staphylococcus aureus NRS271 at 0.2 mM incubated for overnight; type: functional, organism-based; method in brief: as §3
[16] = target: T1, 4,4'-diapophytoene desaturase (4,4'-diaponeurosporene-forming) (Staphylococcus aureus (strain Newman)); experiment: Inhibition of CrtN in wild type Staphylococcus aureus Newman assessed as decrease in bacterial survival after 6 hrs by human whole blood killing assay relative to control; details: Staphylococcus aureus subsp. aureus str. Newman
Method in brief: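 Tubes were incubated 6 h at 37 °C, then serial dilutions were plated on TSA to count surviving CFU. Two independent experiments, compared against vehicle.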

[17] = tested on: Staphylococcus aureus; experiment: Antibacterial activity against vancomycin-intermediate methicillin-resistant Staphylococcus aureus Mu50 assessed as decrease in bacterial survival at 1 uM after 24 hrs by H2O2 killing assay; type: functional, organism-based

CN(C/C=C/C=C/c1ccc(C(F)(F)F)cc1F)Cc1ccc2c(c1)OCO2.Cl
IC50 [1]: 12.9 nM
IC50 [2]: 2.5 nM
IC50 [3]: 4.02 nM
Activity [4]: Active
solubility [5]: 8690 µg/mL
inhibition [6]: Active
Survival [7]: 2.33%
Survival [8]: 2%
Survival [9]: 2.67%
Activity [10]: inactive
Activity [11]: Active
Survival [12]: 1.57%
growth inhibition (GI) [13]: inactive
Activity [14]: inactive
growth inhibition (GI) [15]: inactive
fold change (FC) [16]: 10.9
Activity [17]: inactive
